# Experimental data as given in ChEMBL document CHEMBL1129492, “Structure-activity relationships among 2-substituted 5,6-dichloro-, 4,6-dichloro-, and 4,5-dichloro-1-[(2-hydroxyethoxy) methyl]- and -1-[(1,3-dihydroxy-2-propoxy) methyl]benzimidazoles” (J Med Chem, 1996).
# Legend:
# Human alphaherpesvirus 1 = experiment: Antiviral activity against herpes simplex virus type 1 (HSV-1) in an ELISA assay; type: functional, organism-based
# In short: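 BSC-1 cells (10 000/well, MEM(E) + 10% calf serum) incubated overnight at 37 °C, then given drug in quadruplicate with HSV-1 at 100 PFU/well. After 3 days at 37 °C, plates were blocked and probed with HRP-conjugated rabbit anti-HSV-1 antibody and developed with tetramethylbenzidine. Absorbance was read at 450 and 570 nm. Percent reduction was taken versus virus without drug.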
# KB [1] = experiment: Inhibitory activity of compound against KB cell growth; type: functional, cell-based; conditions: Homo sapiens
# In short: (§1)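 KB cells plated at 3000-5000 cells/well and held overnight at 37 °C. Compound added in quadruplicate at six to eight concentrations, then 48 h at 37 °C in CO₂ (about two population doublings). Cells fixed with 95% ethanol, stained with 0.1% crystal violet, dye eluted with acidified ethanol and read at 570 nm. IC50 from regression.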
# HFF = experiment: Visual cytotoxicity of compound on HFF cells at time of HCMV plaque enumeration; type: functional, cell-based; conditions: Homo sapiens
# In short: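 Stationary, uninfected HFF cells in the HCMV plaque assay were scored microscopically for cytotoxicity when plaques were enumerated, after 7 days at 37 °C.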
# Human betaherpesvirus 5 [2] = experiment: Antiviral activity against human cytomegalovirus (HCM virus) in plaque assay; type: functional, organism-based
# In short: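 HCMV Towne strain (plaque-purified P_O) at ca. 100 PFU/cm² on HFF cell sheets. After adsorption, compound in growth medium was added to duplicate wells at four to eight concentrations. Incubated 7 days at 37 °C, then crystal violet staining and microscopic plaque counts. Percent plaque reduction versus no drug; IC50 from regression lines.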
# KB [3] = experiment: Inhibitory activity of compound against KB cell growth [>-indicates IC50/IC90 was not reached at the noted (highest) concentration tested]; type: functional, cell-based; conditions: Homo sapiens; in short: as §1
# Human betaherpesvirus 5 [4] = experiment: Antiviral activity of compound against HCMvirus in yield reduction experiments; type: functional
# In short: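 HCMV Towne strain (plaque-purified isolate P_O) grown on HFF cells in 96-well dishes, infected at moi 0.5-1 PFU/cell. After adsorption, compound added in 1:3 serial dilutions from 100 to 0.14 µM, in duplicate. 7 days at 37 °C, then one freeze-thaw. Progeny titred by plaque count on fresh HFF monolayers.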
# Human betaherpesvirus 5 [5] = experiment: Antiviral activity of compound against HCM virus in yield reduction experiments; type: functional
# In short: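 HFF cells infected with HCMV (Towne) at moi 0.5-1 PFU/cell, then given compound serially diluted 1:3 (100 to 0.14 µM) in duplicate. After 7 days at 37 °C, one freeze-thaw cycle. Progeny virus was titered by 1:3 serial dilution on fresh HFF monolayers with plaque counting. IC90 reported.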
SMILES,IC50 (Human alphaherpesvirus 1),IC50 (KB [1]),IC50 (HFF),IC50 (Human betaherpesvirus 5 [2]),IC50 (KB [3]),IC90 (Human betaherpesvirus 5 [4]),IC90 (Human betaherpesvirus 5 [5])
OCCOCn1c(Cl)nc2cc(Cl)c(Cl)cc21,> 100 µM,> 320 µM,> 320 µM,> 320 µM,–,–,–
CN(C)c1nc2c(Cl)c(Cl)ccc2n1COC(CO)CO,> 100 µM,–,> 100 µM,> 100 µM,> 100 µM,–,–
OCCOCn1c(SCc2ccccc2)nc2c(Cl)c(Cl)ccc21,> 100 µM,35 µM,32 µM,30 µM,–,–,–
OCCOCn1cnc2c(Cl)cc(Cl)cc21,> 100 µM,> 100 µM,> 100 µM,> 100 µM,–,–,–
OCCOCn1cnc2c(Cl)c(Cl)ccc21,> 100 µM,> 100 µM,> 100 µM,> 100 µM,–,–,–
OCC(CO)OCn1c(Cl)nc2c(Cl)cc(Cl)cc21,–,–,> 100 µM,> 100 µM,–,–,–
OC[C@H]1O[C@H](n2c(Br)nc3cc(Cl)c(Cl)cc32)[C@@H](O)[C@H]1O,–,–,–,–,> 100 µM,0.2 µM,–
CNc1nc2c(Cl)cc(Cl)cc2n1COCCO,> 100 µM,> 100 µM,> 100 µM,> 100 µM,–,–,–
OCCOCn1c(Br)nc2cc(Cl)c(Cl)cc21,> 100 µM,> 100 µM,> 100 µM,> 100 µM,–,–,–
OCCOCn1c(S)nc2c(Cl)c(Cl)ccc21,> 100 µM,> 100 µM,> 100 µM,> 100 µM,–,–,–
CNc1nc2c(Cl)cc(Cl)cc2n1COC(CO)CO,–,–,100 µM,> 100 µM,–,–,–
OCCOCn1c(SCc2ccccc2)nc2cc(Cl)c(Cl)cc21,45 µM,55 µM,32 µM,40 µM,–,–,–
CN(C)c1nc2cc(Cl)c(Cl)cc2n1COC(CO)CO,> 100 µM,–,> 100 µM,> 100 µM,> 100 µM,–,–
Nc1nc2cc(Cl)c(Cl)cc2n1COC(CO)CO,> 100 µM,–,> 100 µM,> 100 µM,> 100 µM,–,–
CN(C)c1nc2cc(Cl)c(Cl)cc2n1COCCO,> 100 µM,> 100 µM,> 100 µM,> 100 µM,–,–,–
Nc1nc2c(ncn2COC(CO)CO)c(=O)[nH]1 [GANCICLOVIR],–,–,> 100 µM,–,> 100 µM,–,1.6 µM
Nc1nc2c(Cl)cc(Cl)cc2n1COC(CO)CO,–,–,100 µM,> 100 µM,–,–,–
OCC(CO)OCn1c(S)nc2c(Cl)c(Cl)ccc21,> 100 µM,–,> 100 µM,> 100 µM,> 100 µM,–,–
Nc1nc2cc(Cl)c(Cl)cc2n1COCCO,> 100 µM,> 100 µM,> 100 µM,> 100 µM,–,–,–
Nc1nc2c(Cl)cc(Cl)cc2n1COCCO,100 µM,> 100 µM,–,> 100 µM,–,–,–
OC[C@H]1O[C@@H](n2c(Cl)nc3cc(Cl)c(Cl)cc32)[C@H](O)[C@@H]1O,–,–,–,–,–,1.4 µM,–
OCC(CO)OCn1c(SCc2ccccc2)nc2c(Cl)c(Cl)ccc21,55 µM,–,32 µM,35 µM,60 µM,–,–
OCCOCn1c(Br)nc2c(Cl)c(Cl)ccc21,> 100 µM,> 100 µM,> 100 µM,> 100 µM,–,–,–
OCCOCn1c(Br)nc2c(Cl)cc(Cl)cc21,> 100 µM,> 100 µM,> 100 µM,> 100 µM,–,–,–

SMILES,IC50 (Human alphaherpesvirus 1),IC50 (KB [1]),IC50 (HFF),IC50 (Human betaherpesvirus 5 [2]),IC50 (KB [3]),IC90 (Human betaherpesvirus 5 [4]),IC90 (Human betaherpesvirus 5 [5])
CNc1nc2c(Cl)c(Cl)ccc2n1COCCO,> 100 µM,> 100 µM,> 100 µM,> 100 µM,–,–,–
OCCOCn1c(SCc2ccccc2)nc2c(Cl)cc(Cl)cc21,> 100 µM,> 100 µM,32 µM,50 µM,–,–,–
CN(C)c1nc2c(Cl)cc(Cl)cc2n1COC(CO)CO,> 100 µM,–,> 100 µM,> 100 µM,> 100 µM,–,–
OCC(CO)OCn1c(Cl)nc2c(Cl)c(Cl)ccc21,100 µM,–,> 100 µM,> 100 µM,> 100 µM,–,–
OCC(CO)OCn1cnc2cc(Cl)c(Cl)cc21,> 100 µM,–,> 100 µM,> 100 µM,> 100 µM,–,–
OCC(CO)OCn1cnc2c(Cl)c(Cl)ccc21,> 100 µM,–,> 100 µM,> 100 µM,> 100 µM,–,–
Nc1nc2c(Cl)c(Cl)ccc2n1COCCO,> 100 µM,> 100 µM,> 100 µM,> 100 µM,–,–,–
CN(C)c1nc2c(Cl)cc(Cl)cc2n1COCCO,> 100 µM,–,–,> 100 µM,–,–,–
OCC(CO)OCn1c(Br)nc2c(Cl)cc(Cl)cc21,–,–,161 µM,136 µM,> 100 µM,–,50 µM
CNc1nc2c(Cl)c(Cl)ccc2n1COC(CO)CO,> 100 µM,–,> 100 µM,> 100 µM,> 100 µM,–,–
OCC(CO)OCn1c(Cl)nc2cc(Cl)c(Cl)cc21,> 100 µM,–,> 100 µM,> 100 µM,> 100 µM,–,–
OCCOCn1c(Cl)nc2c(Cl)cc(Cl)cc21,> 100 µM,–,–,> 100 µM,–,–,–
OCC(CO)OCn1c(S)nc2c(Cl)cc(Cl)cc21,> 100 µM,–,> 100 µM,> 100 µM,> 100 µM,–,–
OCCOCn1c(Cl)nc2c(Cl)c(Cl)ccc21,> 100 µM,> 100 µM,> 100 µM,> 100 µM,–,–,–
OCC(CO)OCn1c(SCc2ccccc2)nc2cc(Cl)c(Cl)cc21,> 100 µM,–,> 100 µM,> 100 µM,> 100 µM,–,–
CNc1nc2cc(Cl)c(Cl)cc2n1COC(CO)CO,> 100 µM,–,> 100 µM,> 100 µM,> 100 µM,–,–
OCCOCn1cnc2cc(Cl)c(Cl)cc21,> 100 µM,> 100 µM,> 100 µM,> 100 µM,–,–,–
Nc1nc2c(Cl)c(Cl)ccc2n1COC(CO)CO,> 100 µM,–,> 100 µM,> 100 µM,> 100 µM,–,–
CNc1nc2cc(Cl)c(Cl)cc2n1COCCO,> 100 µM,> 100 µM,> 100 µM,> 100 µM,–,–,–
OCC(CO)OCn1c(Br)nc2cc(Cl)c(Cl)cc21,100 µM,–,> 100 µM,> 100 µM,> 100 µM,–,25 µM
OCC(CO)OCn1c(S)nc2cc(Cl)c(Cl)cc21,55 µM,–,> 100 µM,> 100 µM,> 100 µM,–,–
OCCOCn1c(S)nc2cc(Cl)c(Cl)cc21,> 100 µM,> 100 µM,100 µM,> 100 µM,–,–,–
OCCOCn1c(S)nc2c(Cl)cc(Cl)cc21,> 100 µM,> 100 µM,> 100 µM,> 100 µM,–,–,–
OCC(CO)OCn1c(Br)nc2c(Cl)c(Cl)ccc21,> 100 µM,–,> 100 µM,> 100 µM,> 100 µM,–,–
